# Published values collected from several papers.
# Each line is one published result; the experiments were not run side by side.
# Target: MAP/microtubule affinity-regulating kinase 3 (MARK3, Homo sapiens, UniProt P27448)
Structure (SMILES),test,test system,conditions,measurement,result
O=C(NS(=O)(=O)c1ccc(NCC2CCOCC2)c([N+](=O)[O-])c1)c1ccc(N2CCN(Cc3ccc(C(F)(F)F)cc3-c3ccc(Cl)cc3)CC2)cc1Oc1cnc2[nH]ccc2c1,"cell-free assay, competition with immobilised ligand",,1 µM,remaining binding,100%
O=C1Nc2ccc(Cl)cc2C1=Cc1cc(Cl)c(O)c(Cl)c1,cell-free assay,,0.5 µM,remaining signal,81.1%
O=C(NCCCNc1nc(Nc2cccc(CN3CCOCC3)c2)ncc1C1CC1)C1CCC1,"enzyme activity, inhibitor, radiometric",,1 µM,remaining activity,-1%
N#CCCc1ccc2c(c1)-c1[nH]c3ccc([N+](=O)[O-])cc3c1CC(=O)N2,cell-free assay,,0.5 µM,remaining signal,67.3%
Cc1nn(CC(F)(F)F)cc1Nc1ncc(C2CC2)c(NCCCNC(=O)C2CCC2)n1,"enzyme activity, inhibitor, radiometric",,1 µM,remaining activity,96%
CN(c1ncccc1CNc1nc(Nc2ccc3c(c2)CC(=O)N3)ncc1C(F)(F)F)S(C)(=O)=O,"enzyme activity, inhibitor",,1 µM,inhibition,83.5%
c1cc(CN2CCOCC2)cc(Nc2ncc(C3CC3)c(NCCc3c[nH]cn3)n2)c1,"enzyme activity, inhibitor, radiometric",,1 µM,remaining activity,0%
CN(C)c1ncnc(-c2ccc3nc(Nc4cc(CN5CCN(C(=O)CC(F)(F)F)CC5)ccn4)[nH]c3c2)c1Cl,"cell-free assay, competition with immobilised ligand",,1 µM,remaining binding,100%
Cc1nn(CC(F)(F)F)cc1Nc1ncc(Br)c(NCCc2cnc[nH]2)n1,"enzyme activity, inhibitor, radiometric",,1 µM,remaining activity,68%
CCS(=O)(=O)c1cc2cc(C[C@](O)(CC(C)(C)c3ccc(F)cc3C(N)=O)C(F)(F)F)[nH]c2cn1,"cell-free assay, competition with immobilised ligand",,1 µM,remaining binding,100%
FC(F)(F)Oc1cccc(-c2cnc3ccc(-c4ccncc4)nn23)c1,"enzyme activity, inhibitor, radiometric",,5 µM,activity vs control,95%
CN(C)C(=O)Cn1cc(-c2nc(C3(c4ccc(-c5cnc(N)nc5)cc4)CC3)no2)cn1,"cell-free assay, competition with immobilised ligand",,1 µM,remaining binding,100%
O=C(CSc1nc2nccnc2c(=O)n1CCc1ccccc1)Nc1nccs1,"enzyme activity, inhibitor",,10 µM,inhibition,7%
C[C@H](c1ccnc(Nc2nc3ccc(-c4cc(N(C)C)ncn4)cc3[nH]2)c1)N1CCN(C(=O)CC(F)(F)F)CC1,"cell-free assay, competition with immobilised ligand",,0.1 µM,remaining binding,100%
Oc1ccc(-c2nc(-c3ccncc3)c(-c3ccc(F)cc3)[nH]2)cc1,cell-free assay,,0.5 µM,remaining signal,105%
Cc1nn(CC(F)(F)F)cc1Nc1ncc(C2CC2)c(NCc2ccc(S(N)(=O)=O)cc2)n1,"enzyme activity, inhibitor, radiometric",,1 µM,remaining activity,111%
CNc1cc(Oc2cc(C(=O)Nc3cc(N4CCN(C)CC4)cc(C(F)(F)F)c3)ccc2C)ncn1,"target engagement in cells, inhibitor, chemoproteomics",Huh-7,1 µM,inhibition,-18.5%
Nc1ncnc2occ(-c3ccc(NC(=O)Nc4cc(C(F)(F)F)ccc4F)cc3)c12,"cell-free assay, inhibitor",,20 µM,remaining signal,15%
CCN(CC)CCNC(=O)c1c(C)[nH]c(/C=C2\C(=O)Nc3ccc(F)cc32)c1C,cell-free assay,,0.5 µM,remaining signal,30.4%
Cc1nn(CC(F)(F)F)cc1Nc1nccc(NCCCNC(=O)C2CCC2)n1,"enzyme activity, inhibitor, radiometric",,1 µM,remaining activity,126%
COc1cc2ncnc(Nc3ccc(Oc4ccccc4)c(C)c3C)c2cc1OC,"enzyme activity, inhibitor",,1 µM,inhibition,-4%
O=C(NCCCNc1ccnc(Nc2cccc(NC(=O)N3CCCC3)c2)n1)C1CCC1,"enzyme activity, inhibitor, radiometric",,1 µM,remaining activity,92%
Nc1nc(Nc2ccccc2)sc1C(=O)c1c(F)cccc1F,"enzyme activity, inhibitor",,10 µM,remaining activity,25%
C[C@@H]1CN(c2cc(-c3n[nH]c4ccc(OC5(C)CC5)cc34)ncn2)C[C@H](C)O1,"cell-free assay, competition with immobilised ligand",,0.1 µM,remaining binding,73%
COc1cc(Nc2cnc(C#N)c(O[C@H](C)CN(C)C)n2)ncc1-c1cnn(C)c1,"enzyme activity, inhibitor, radiometric",,10 µM,remaining activity,69%
O=C(Nc1cnc(Oc2ccc(F)cc2)nc1)N1CCc2ncccc2[C@@H]1c1ccc(F)cc1,"cell-free assay, competition with immobilised ligand",,1 µM,remaining binding,100%
O=C(NCCCNc1nc(Nc2cccc(NC(=O)N3CCCC3)c2)ncc1C1CC1)C1CCC1,"enzyme activity, inhibitor, radiometric",,1 µM,remaining activity,0%
CCOC(=O)c1cc2cc(-c3cc(C(=O)NCc4ccc(C(=O)O)cc4)nn3C)ccc2[nH]1,"cell-free assay, competition with immobilised ligand",,0.1 µM,remaining binding,93%
c1ccc(CNc2nc(N3CCOc4ccccc43)nc3c2CCCC3)cc1,"target engagement in cells, inhibitor, chemoproteomics",,20 mM,inhibition,3%
